Source: ChEMBL document CHEMBL1135748, “4-Substituted D-glutamic acid analogues: the first potent inhibitors of glutamate racemase (MurI) enzyme with antibacterial activity” (J Med Chem, 2002)
≈ marks a conversion by molar mass, not a printed value.

Columns and labels:
[1] = Inhibitory activity against recombinant Glutamate Racemase from Streptococcus pneumoniae expressed in Escherichia coli
Method in brief: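 Enzyme purified by Ni(II) IMAC, imidazole gradient, from E. coli paste overexpressing the S. pneumoniae racemase; dialysed into Tris-HCl pH 7.8 with β-mercaptoethanol. Enzyme (6 µg mL-1) with 10 mM L-glutamate, inhibitor added before enzyme, 15 min at room temperature. Quenched with Marfey's reagent; derivatised 60 min at 40 °C. D/L-Glu separated by C18 HPLC, A340. Conversion from D/(D+L) peak areas over decreasing inhibitor concentrations gives IC50.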

Streptococcus pneumoniae [2] = assay: In vitro whole cell growth inhibition against PN-R6 strain of Streptococcus pneumoniae; assay type: functional
Method in brief: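 NCCLS microtiter broth dilution. Compounds in DMSO, 2-fold serial dilutions from 250 to 0.25 µg/mL in Mueller–Hinton II broth plus 5% lysed horse blood. Inoculum 5 × 10^5 CFU/mL; final DMSO 2.5%. Incubated overnight at 35 °C. MIC is the lowest concentration visibly inhibiting growth.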

Staphylococcus aureus = assay: Antibacterial activity against Staphylococcus aureus 027 strain; assay type: functional
Streptococcus pneumoniae [3] = assay: Antibacterial activity against Streptococcus pneumoniae Park1 strain; assay type: functional
Moraxella catarrhalis = assay: Antibacterial activity against Moraxella catarrhalis BC-1 strain; assay type: functional
Streptococcus pneumoniae [4] = assay: Antibacterial activity against Streptococcus pneumoniae R6 strain; assay type: functional

Row | SMILES | IC50 [1] | MIC (Streptococcus pneumoniae [2]) | MIC (Staphylococcus aureus) | MIC (Streptococcus pneumoniae [3]) | MIC (Moraxella catarrhalis) | MIC (Streptococcus pneumoniae [4])
1 | N[C@H](C[C@H](Cc1cccc(Br)c1)C(=O)O)C(=O)O | 0.13 µg/mL | 0.5 µg/mL (≈ 1.58 µM) | – | – | – | –
2 | N[C@H](C[C@H](C/C=C/C=C/c1ccccc1)C(=O)O)C(=O)O | 9.1 µg/mL | 3.9 µg/mL (≈ 13.5 µM) | – | – | – | –
3 | C#CC[C@@H](C[C@@H](N)C(=O)O)C(=O)O | 5.5 µg/mL | 31.3 µg/mL (≈ 169 µM) | – | – | – | –
4 | N[C@H](C[C@H](CCCC1CCCCC1)C(=O)O)C(=O)O | 0.6 µg/mL | 2 µg/mL (≈ 7.37 µM) | – | – | – | –
5 | N[C@H](C[C@H](Cc1ccc([N+](=O)[O-])cc1)C(=O)O)C(=O)O | 5.2 µg/mL | 2 µg/mL (≈ 7.09 µM) | – | – | – | –
6 | N[C@H](C[C@H](CCCc1ccccc1)C(=O)O)C(=O)O | 0.5 µg/mL | 3.9 µg/mL (≈ 14.7 µM) | – | – | – | –
7 | N[C@H](C[C@H](Cc1ccc(Cl)cc1)C(=O)O)C(=O)O | 0.3 µg/mL | 0.5 µg/mL (≈ 1.84 µM) | – | – | – | –
8 | N[C@H](C[C@H](Cc1ccc(-c2ccc3ccccc3c2)cc1)C(=O)O)C(=O)O | 0.42 µg/mL | 7.8 µg/mL (≈ 21.5 µM) | – | – | – | –
9 | N[C@H](C[C@H](Cc1cccs1)C(=O)O)C(=O)O | 0.1 µg/mL | 1 µg/mL (≈ 4.11 µM) | – | – | – | –
10 | N[C@H](C[C@H](Cc1sc2ccccc2c1Cl)C(=O)O)C(=O)O | 0.01 µg/mL | 0.5 µg/mL (≈ 1.53 µM) | – | – | – | –
11 | N[C@H](C[C@H](Cc1ccccc1)C(=O)O)C(=O)O | 0.3 µg/mL | 0.5 µg/mL (≈ 2.11 µM) | – | – | – | –
12 | N[C@H](C[C@H](C/C=C/c1ccc2ccccc2c1)C(=O)O)C(=O)O | 0.5 µg/mL | 0.5 µg/mL (≈ 1.6 µM) | – | – | – | –
13 | N[C@H](C[C@H](Cc1cc2ccccc2[nH]1)C(=O)O)C(=O)O | 9.8 µg/mL | 62.5 µg/mL (≈ 226 µM) | – | – | – | –
14 | N[C@H](C[C@H](Oc1ccc(Oc2ccccc2)cc1)C(=O)O)C(=O)O | 46.3 µg/mL | 125 µg/mL (≈ 377 µM) | – | – | – | –
15 | N[C@H](C[C@H](Oc1ccc(-c2ccccc2)cc1)C(=O)O)C(=O)O | 8.2 µg/mL | 31.3 µg/mL (≈ 99.3 µM) | – | – | – | –
16 | N[C@H](C[C@H](Cc1nc2ccccc2s1)C(=O)O)C(=O)O | 0.38 µg/mL | 0.24 µg/mL (≈ 0.815 µM) | – | – | – | –
17 | COc1ccc(C[C@@H](C[C@@H](N)C(=O)O)C(=O)O)cc1 | 0.1 µg/mL | 0.5 µg/mL (≈ 1.87 µM) | – | – | – | –
18 | N[C@H](C[C@H](Cc1ccc(-c2cc3ccccc3s2)cc1)C(=O)O)C(=O)O | 0.65 µg/mL | 3.9 µg/mL (≈ 10.6 µM) | – | – | – | –
19 | N[C@H](C[C@H](Cc1cc(Cl)cc(Cl)c1)C(=O)O)C(=O)O | 3 µg/mL | 3.9 µg/mL (≈ 12.7 µM) | – | – | – | –
20 | N[C@H](C[C@H](Cc1cccc([N+](=O)[O-])c1)C(=O)O)C(=O)O | 5.2 µg/mL | 2 µg/mL (≈ 7.09 µM) | – | – | – | –
21 | N[C@H](C[C@H](Cc1ccccc1Br)C(=O)O)C(=O)O | 6.3 µg/mL | 31.3 µg/mL (≈ 99 µM) | – | – | – | –
22 | N[C@H](C[C@H](Cc1cccc(-c2ccccc2)c1)C(=O)O)C(=O)O | 0.7 µg/mL | 0.5 µg/mL (≈ 1.6 µM) | – | – | – | –
23 | N[C@H](C[C@H](Cc1ccc(NC(=O)Nc2ccccc2)cc1)C(=O)O)C(=O)O | 0.49 µg/mL | 15.6 µg/mL (≈ 42 µM) | – | – | – | –

Row | SMILES | IC50 [1] | MIC (Streptococcus pneumoniae [2]) | MIC (Staphylococcus aureus) | MIC (Streptococcus pneumoniae [3]) | MIC (Moraxella catarrhalis) | MIC (Streptococcus pneumoniae [4])
24 | N[C@H](C[C@H](Cc1cccc(-c2ccco2)c1)C(=O)O)C(=O)O | 0.5 µg/mL | 0.24 µg/mL (≈ 0.791 µM) | – | – | – | –
25 | N[C@H](C[C@H](CC#Cc1ccccc1)C(=O)O)C(=O)O | 0.37 µg/mL | 2 µg/mL (≈ 7.65 µM) | – | – | – | –
26 | N[C@H](C[C@H](Cc1ccccc1-c1ccccc1)C(=O)O)C(=O)O | > 100 µg/mL | > 250 µg/mL | – | – | – | –
27 | N[C@H](C[C@H](Cc1cc2ccccc2o1)C(=O)O)C(=O)O | 0.1 µg/mL | 0.24 µg/mL (≈ 0.866 µM) | – | – | – | –
28 | N[C@H](C[C@H](Cc1cc2ccccc2s1)C(=O)O)C(=O)O | 0.036 µg/mL | 0.24 µg/mL (≈ 0.818 µM) | > 250 µg/mL | 0.24 µg/mL (≈ 0.818 µM) | > 250 µg/mL | 0.24 µg/mL (≈ 0.818 µM)
29 | N[C@H](C[C@H](Cc1ccc(-c2ccsc2)cc1)C(=O)O)C(=O)O | 0.32 µg/mL | 0.24 µg/mL (≈ 0.751 µM) | – | – | – | –
30 | N[C@H](C[C@H](Oc1ccccc1)C(=O)O)C(=O)O | 26.5 µg/mL | 62.5 µg/mL (≈ 261 µM) | – | – | – | –
31 | N[C@H](C[C@H](Cc1cccc(C(F)(F)F)c1)C(=O)O)C(=O)O | 0.8 µg/mL | 0.5 µg/mL (≈ 1.64 µM) | – | – | – | –
32 | N[C@H](C[C@H](Cc1ccc(C(F)(F)F)cc1)C(=O)O)C(=O)O | 0.8 µg/mL | 7.8 µg/mL (≈ 25.6 µM) | – | – | – | –
33 | N[C@H](C[C@H](Cc1ccc(-c2ccccc2)cc1)C(=O)O)C(=O)O | 0.078 µg/mL | 1 µg/mL (≈ 3.19 µM) | – | – | – | –
34 | N[C@H](C[C@H](Cc1cccc(-c2cc3ccccc3s2)c1)C(=O)O)C(=O)O | 0.3 µg/mL | 0.5 µg/mL (≈ 1.35 µM) | – | – | – | –
35 | N[C@H](C[C@H](Cc1cccc(Cl)c1)C(=O)O)C(=O)O | 3.4 µg/mL | 1 µg/mL (≈ 3.68 µM) | – | – | – | –
36 | N[C@H](C[C@H](Cc1ccc(NS(=O)(=O)c2ccccc2)cc1)C(=O)O)C(=O)O | 10.2 µg/mL | > 250 µg/mL | – | – | – | –
37 | N[C@H](C[C@H](Cc1ccccc1Cl)C(=O)O)C(=O)O | 7.1 µg/mL | 3.9 µg/mL (≈ 14.4 µM) | – | – | – | –
38 | N[C@H](C[C@H](Cc1cc(C(F)(F)F)cc(C(F)(F)F)c1)C(=O)O)C(=O)O | > 100 µg/mL | > 250 µg/mL | – | – | – | –
39 | N[C@H](C[C@H](Cc1cccc2ccccc12)C(=O)O)C(=O)O | 5.6 µg/mL | 3.9 µg/mL (≈ 13.6 µM) | – | – | – | –
40 | N[C@H](C[C@H](CNC(=O)c1ccccc1)C(=O)O)C(=O)O | 9.4 µg/mL | 62.5 µg/mL (≈ 223 µM) | – | – | – | –
41 | N[C@H](C[C@H](C/C=C/c1ccccc1)C(=O)O)C(=O)O | 0.1 µg/mL | 0.4 µg/mL (≈ 1.52 µM) | – | – | – | –
42 | N[C@H](C[C@H](Cc1csc2ccccc12)C(=O)O)C(=O)O | 1.7 µg/mL | 7.8 µg/mL (≈ 26.6 µM) | – | – | – | –
43 | CC(C)(C)c1ccc(C[C@@H](C[C@@H](N)C(=O)O)C(=O)O)cc1 | 0.6 µg/mL | 1 µg/mL (≈ 3.41 µM) | – | – | – | –
44 | COc1cc(C[C@@H](C[C@@H](N)C(=O)O)C(=O)O)cc(OC)c1OC | 81 µg/mL | > 250 µg/mL | – | – | – | –
45 | N[C@H](C[C@H](Cc1ccc2ccccc2c1)C(=O)O)C(=O)O | 0.1 µg/mL | 0.25 µg/mL (≈ 0.87 µM) | > 250 µg/mL | 3.9 µg/mL (≈ 13.6 µM) | 62.5 µg/mL (≈ 218 µM) | 0.25 µg/mL (≈ 0.87 µM)
46 | COc1cccc(C[C@@H](C[C@@H](N)C(=O)O)C(=O)O)c1 | 0.2 µg/mL | 0.5 µg/mL (≈ 1.87 µM) | – | – | – | –
